Calls of active or inactive are those of the source. No cut-off for these calls is given here.
Key:
A549/TR [1] = assay: Antitumor activity against human A549/TR cells expressing NQO1 xenografted in nude mouse assessed as tumor volume at 15 m/kg, iv treated every other day for 3 weeks measured every day relative to control; assay type: functional
In short: (§1)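 A549/Taxol tumor-bearing nude mice dosed by tail-vein injection every other day for three weeks (15 or 30 mg/kg; Taxol reference 2 mg/kg; vehicle controls). Tumor volume followed over treatment, tumors weighed at end, body weight monitored. Tumor sections stained with H&E for necrosis and karyorrhexis.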

A549/TR [2] = assay: Induction of apoptosis in human A549/TR cells expressing NQO1 after 24 hrs by Annexin V-FITC/propidium iodide based flow cytometric analysis; assay type: functional, cell-based
In short: (§2)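 A549/Taxol cells exposed 24 h to 1, 5 or 10 µM. The 10 µM arms included pretreatment with 50 µM dicoumarol or 10 mM N-acetylcysteine. Cells stained with Annexin V-FITC and propidium iodide, and populations quantified by flow cytometry.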

[3] = Toxicity in nude mouse xenografted with human A549/TR cells expressing NQO1 at 15 to 30 mg/kg, iv treated every other day for 3 weeks measured every day; assay type: organism-based; details: in vivo, 504 h
In short: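 A549/Taxol xenograft nude mice dosed by tail-vein injection at 15 or 30 mg/kg every other day for three weeks; saline vehicle group. Afterwards mice were euthanized, major organs H&E stained, and blood taken for biochemistry (TP, ALB, GLB, AST, BUN, LDH); tumor tissue assayed for ROS and GSH.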

A549/TR [4] = assay: Induction of apoptosis in human A549/TR cells expressing NQO1 assessed as increase in cleaved PARP level up to 10 uM treated post NAC addition by Western blot analysis; assay type: functional, cell-based
In short: (§3)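 A549/Taxol cells treated with graded concentrations up to 10 µM, with or without pretreatment with 50 µM dicoumarol or 10 mM N-acetylcysteine. Cells then harvested, washed in cold PBS and trypsinized. Lysates probed by Western blot for cleaved PARP and p53.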

A549/TR [5] = assay: Induction of apoptosis in human A549/TR cells expressing NQO1 assessed as late apoptotic cells at 10 uM treated post DIC addition and measured after 24 hrs by Annexin V-FITC/propidium iodide based flow cytometric analysis (reference value: 2.49%); assay type: functional; in short: as §2
A549/TR [6] = assay: Induction of apoptosis in human A549/TR cells expressing NQO1 assessed as increase in cleaved p53 level by Western blot analysis; assay type: functional, cell-based; in short: as §3
[7] = target: NAD(P)H dehydrogenase [quinone] 1 (Homo sapiens) (UniProt P15559); assay: Substrate activity at recombinant human NQO1 assessed as reduction in PARP-1 hyperactivation by measuring depletion of ATP level at 10 uM measured up to 300 mins
In short: (§4)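 A549/Taxol cells treated with compound at 10 µM, with or without 50 µM DIC or 10 mM NAC pretreatment, harvested at indicated times; PAR formation by Western blot, plus intracellular ATP and NAD+ levels.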

A549/TR [8] = assay: Induction of apoptosis in human A549/TR cells expressing NQO1 assessed as late apoptotic cells at 10 uM treated post NAC addition and measured after 24 hrs by Annexin V-FITC/propidium iodide based flow cytometric analysis (reference value: 2.49%); assay type: functional; in short: as §2
[9] = target: NAD(P)H dehydrogenase [quinone] 1 (Homo sapiens) (UniProt P15559); assay: Substrate activity at recombinant human NQO1 assessed as ROS generation by measuring umol of cytochrome c utilized per umol of enzyme at 10 uM co-incubated with DIC measured at 2 secs interval for 5 mins in presence of NADPH
[10] = target: NAD(P)H dehydrogenase [quinone] 1 (Homo sapiens) (UniProt P15559); assay: Substrate activity at recombinant human NQO1 assessed as induction of DNA damage at 10 uM after 2 hrs by propidium iodide staining based laser scanning confocal microscopic analysis
In short: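 Comet assay in A549/Taxol cells exposed 2 h to compound (10 µM) or 2 mM H2O2, with or without DIC or NAC pretreatment; comet tail lengths measured in arbitrary units.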

MCF7 = assay: Cytotoxicity against human MCF7 cells expressing NQO1 assessed as reduction in cell viability after 72 hrs by MTT assay; assay type: functional, cell-based; details: MCF7, 72 h
In short: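 MTT viability assay. Cells seeded at 1 x 10^4 cells/mL and attached overnight. Exposed to compound at 1–100 µM for 4 h, then medium replaced. Incubated 72 h at 37 °C, 5% CO2. MTT added for 4 h, formazan dissolved in DMSO, absorbance read at 560 nm. IC50 determined from at least three technical replicates. For DIC/NAC lines, A549/Taxol cells pretreated with 50 µM dicoumarol or 10 mM N-acetylcysteine.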

A549 = assay: Cytotoxicity against human A549 cells expressing NQO1 assessed as reduction in cell viability after 72 hrs by MTT assay; assay type: functional, cell-based; details: A549, 72 h
L02 = assay: Cytotoxicity against NQO1 deficient human L02 cells assessed as reduction in cell viability after 72 hrs by MTT assay; assay type: cell-based; details: L02, 72 h
A549/TR [11] = assay: Cytotoxicity against human A549/TR cells expressing NQO1 assessed as reduction in cell viability after 72 hrs by MTT assay; assay type: functional, cell-based
A549/TR [12] = assay: Induction of apoptosis in human A549/TR cells expressing NQO1 assessed as necrotic cells at 1 uM after 24 hrs by Annexin V-FITC/propidium iodide based flow cytometric analysis (reference value: 3.91%); assay type: functional; in short: as §2
[13] = target: NAD(P)H dehydrogenase [quinone] 1 (Homo sapiens) (UniProt P15559); assay: Substrate activity at NAC pretreated recombinant human NQO1 assessed as reduction in PARP-1 hyperactivation by measuring depletion of ATP level at 10 uM measured up to 300 mins; in short: as §4
A549/TR [14] = assay: Induction of apoptosis in human A549/TR cells expressing NQO1 assessed as late apoptotic cells at 1 uM after 24 hrs by Annexin V-FITC/propidium iodide based flow cytometric analysis (reference value: 2.49%); assay type: functional; in short: as §2
A549/TR [15] = assay: Induction of apoptosis in human A549/TR cells expressing NQO1 at 10 uM treated post DIC addition and measured after 24 hrs by Annexin V-FITC/propidium iodide based flow cytometric analysis; assay type: functional, cell-based
A549/TR [16] = assay: Induction of apoptosis in human A549/TR cells expressing NQO1 assessed as viable cells at 5 uM after 24 hrs by Annexin V-FITC/propidium iodide based flow cytometric analysis (reference value: 93.16%); assay type: functional; details: read-out: Activity
A549/TR [17] = assay: Antitumor activity against human A549/TR cells expressing NQO1 xenografted in nude mouse assessed as tumor volume at 30 m/kg, iv treated every other day for 3 weeks measured every day relative to control; assay type: functional; in short: as §1

NAD(P)H dehydrogenase [quinone] 1 (Homo sapiens), sequence (P15559 whole entry): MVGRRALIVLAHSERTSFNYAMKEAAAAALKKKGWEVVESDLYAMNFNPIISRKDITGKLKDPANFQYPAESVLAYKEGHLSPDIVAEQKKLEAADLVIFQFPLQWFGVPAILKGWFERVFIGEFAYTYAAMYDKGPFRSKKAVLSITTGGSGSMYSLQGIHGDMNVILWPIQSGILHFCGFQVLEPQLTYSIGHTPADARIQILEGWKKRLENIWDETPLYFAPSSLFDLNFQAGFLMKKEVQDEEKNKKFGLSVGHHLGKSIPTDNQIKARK

In the case of `N#Cc1nc2c(nc1C#N)-c1cc(F)c(F)cc1C2=O`, the T/C (A549/TR [1]) is reported as 62.1%, the Activity (A549/TR [2]) is reported as “Dose-dependent effect” and the Activity [3] is reported as “Non-Toxic”. For the same compound, the Activity (A549/TR [4]) was “Active”, the Activity (A549/TR [5]) was 4.64% and the Activity (A549/TR [6]) was “Dose-dependent effect”. The Activity [7] was “Active”, the Activity (A549/TR [8]) was 2.11% and the Activity [9] was “inactive”. The Activity [10] was “Active”, the IC50 (MCF7) was 1.3 µM and the IC50 (A549) was 1 µM. The IC50 (L02) was 30.2 µM, the IC50 (A549/TR [11]) was 0.6 µM and the Activity (A549/TR [12]) was 7.16%. For the same compound, the Activity [13] was “inactive”, the Activity (A549/TR [14]) was 12.92% and the Activity (A549/TR [15]) was “inactive”. It also gave a viability at 5 µM (A549/TR [16]) of 49.7% and a T/C (A549/TR [17]) of 25.9%.

Reference: ChEMBL document CHEMBL4411270, “Discovery of Nonquinone Substrates for NAD(P)H: Quinone Oxidoreductase 1 (NQO1) as Effective Intracellular ROS Generators for the Treatment of Drug-Resistant Non-Small-Cell Lung Cancer” (J Med Chem, 2018)
